Experiment [1] concerns the target T1, Protein cereblon/Histone-lysine N-methyltransferase EZH2 (Homo sapiens) (UniProt Q15910+Q96SW2). The experiment in a line: PROTAC activity at CRBN E3 ligase/EZH2 in PRC2 complex in human WSUDLCL2 cells assessed as induction of SUZ12 degradation at 1 uM incubated for 48 hrs by Western blot analysis relative to control. It is filed as cell-based. In outline: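 WSU-DLCL-2 cells treated 48 h (1 μM for the single-concentration screen), lysed; SDS-PAGE, nitrocellulose transfer, 5% milk block, primary antibody 4 °C overnight, chemiluminescence. Bands quantified by densitometry, normalized to GAPDH, expressed relative to DMSO-treated cells; mean ± SD of three independent experiments, t-test.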
Background: A western blot detects proteins with antibodies after separation by electrophoresis.

Experiment [2] concerns the target T1, Protein cereblon/Histone-lysine N-methyltransferase EZH2 (Homo sapiens). Description: PROTAC activity at CRBN E3 ligase/EZH2 in PRC2 complex in human WSUDLCL2 cells assessed as induction of RbAp48 degradation incubated for 48 hrs by Western blot analysis. The settings on record: dose 1-10 µM. It is filed as cell-based.
Experiment [3] has the same target. The experiment in a line: PROTAC activity at CRBN E3 ligase/EZH2 in PRC2 complex in human WSUDLCL2 cells assessed as induction of RbAp48 degradation at 10 uM incubated for 48 hrs by Western blot analysis. Type of experiment: cell-based.
For experiment [4] the target is unchanged. Description: PROTAC activity at CRBN E3 ligase/EZH2 in PRC2 complex in human WSUDLCL2 cells assessed as induction of EED degradation at 1 uM measured up to 2 hrs by Western blot analysis. Type of experiment: cell-based. Conditions: time hrs <=2.
For experiment [5] the target is unchanged. The experiment in a line: PROTAC activity at CRBN E3 ligase/EZH2 in PRC2 complex in human WSUDLCL2 cells assessed as induction of RbAp48 degradation at 1 uM measured up to 2 hrs by Western blot analysis. Type of experiment: cell-based. Conditions: time hrs <=2.
Experiment [6] shares this target. Description: PROTAC activity at CRBN E3 ligase/EZH2 in PRC2 complex in human WSUDLCL2 cells assessed as reduction in H3K27me3 protein level at 1 uM measured after 48 to 72 hrs by Western blot analysis. Conditions: time 48-72 hrs. Type of experiment: cell-based.
Experiment [7] concerns WSUDLCL2. Description: Inhibition of PRC2 in human WSUDLCL2 cells assessed as suppression H3K27 trimethylation at 10 uM incubated for 48 hrs by Western blot analysis. Type of experiment: cell-based. The method in brief: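 Lysates run on SDS-PAGE and transferred to nitrocellulose. Membranes blocked with 5% skim milk for 2 h, primary antibody applied overnight at 4 °C, then secondary antibody and chemiluminescent detection of histone H3 methylation marks.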

The target in experiment [8] is T1, Protein cereblon/Histone-lysine N-methyltransferase EZH2 (Homo sapiens). The experiment in a line: PROTAC activity at CRBN E3 ligase/EZH2 in PRC2 complex in human SU-DHL-6 cells assessed as reduction in H3K27me3 level at 1 uM incubated for 48 hrs by Western blot analysis. Type of experiment: cell-based. The method in brief: (§1)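 Cells cultured in DMEM or RPMI 1640 with 10% FBS and 1% penicillin-streptomycin, 37 °C, 5% CO2; exposed to 1 μM compound for 48 h. Lysates run on SDS-PAGE and transferred to nitrocellulose. Blocked 2 h in 5% skim milk, primary antibody overnight at 4 °C, then secondary antibody. Chemiluminescent detection of PRC2 subunits and H3K27me3.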

The target is the same in experiment [9]. The experiment in a line: PROTAC activity at CRBN E3 ligase/EZH2 in PRC2 complex in human DU-145 cells assessed as induction of EED degradation by measuring reduction in EED protein level at 1 uM incubated for 48 hrs by Western blot analysis. It is filed as cell-based. The method in brief: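 Cancer cell lines exposed to 1 μM compound for 48 h. Lysates immunoblotted (SDS-PAGE, nitrocellulose, 5% milk block, primary antibody overnight at 4 °C) for EZH2, SUZ12, EED, RbAp48 and H3K27me3. Bands quantified by densitometry and normalized to GAPDH.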

Experiment [10] shares this target. The experiment in a line: PROTAC activity at CRBN E3 ligase/EZH2 in PRC2 complex in human SK-OV-3 cells assessed as induction of EED degradation by measuring reduction in EED protein level at 1 uM incubated for 48 hrs by Western blot analysis. Type of experiment: cell-based. The method in brief:
as §1

The target is the same in experiment [11]. The experiment in a line: PROTAC activity at CRBN E3 ligase/EZH2 in PRC2 complex in human WSUDLCL2 cells assessed as effect on EED mRNA expression at 1 uM incubated for 48 hrs by RT-qPCR analysis. It is filed as cell-based. In outline: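 WSU-DLCL-2 cells treated 48 h with 1 μM compound. Total RNA extracted with Trizol and reverse-transcribed. SYBR qPCR run as 95 °C 30 s, then 40 cycles of 95 °C 6 s and 60 °C 20 s. PRC2 subunit mRNA normalized to the DMSO-treated group; mean SD, t-test.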
(Real-time PCR tracks product formation cycle by cycle.)

The target is the same in experiment [12]. Description: PROTAC activity at CRBN E3 ligase/EZH2 in PRC2 complex in human WSUDLCL2 cells assessed as downregulation of SUZ12 expression at 1 uM pretreated with GSK126 for 4 hrs followed by compound addition and measured after 48 hrs by Western blot analysis. Type of experiment: cell-based. The method in brief:
(§2)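 WSU-DLCL-2 cells pretreated 4 h with the named inhibitor, then compound added and incubated a further 48 h. EZH2, SUZ12, EED and RbAp48 measured by western blot (nitrocellulose transfer, skim-milk block, primary antibody overnight at 4 °C, chemiluminescent detection).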

Experiment [13] has the same target. Description: PROTAC activity at CRBN E3 ligase/EZH2 in PRC2 complex in human WSUDLCL2 cells assessed as downregulation of EED expression at 1 uM pretreated with GSK126 for 4 hrs followed by compound addition and measured after 48 hrs by Western blot analysis. It is filed as cell-based. The method in brief: as §2
Experiment [14] has as its system WSUDLCL2. Description: Upregulation of ADRB2 mRNA expression in human WSUDLCL2 cells at 1 uM incubated for 48 hrs by qRT-PCR analysis. It is filed as functional, cell-based. In outline:
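WSU-DLCL-2 or Pfeiffer cells treated 48 h. Trizol RNA extraction, reverse transcription, SYBR qPCR (95 °C 30 s; 40 cycles of 95 °C 6 s, 60 °C 20 s). mRNA normalized to DMSO-treated cells; mean ± SD of three independent experiments, t-test.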

The test system of experiment [15] is A549. Description: Downregulation of CHEK1 mRNA expression in human A549 cells at 10 uM incubated for 48 hrs by qRT-PCR analysis. It is filed as functional, cell-based. In outline: (§3)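 Cells treated 48 h. Total RNA extracted with Trizol, reverse-transcribed, and SYBR RT-qPCR run: 95 °C 30 s, then 40 cycles of 95 °C 6 s and 60 °C 20 s. mRNA normalized to the DMSO-treated group. Mean SD of three independent experiments, t-test versus DMSO.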

Experiment [16] concerns A549. Description: Downregulation of TACC3 mRNA expression in human A549 cells at 10 uM incubated for 48 hrs by qRT-PCR analysis. It is filed as functional, cell-based. In outline: as §3
Experiment [17] has as its target T1, Protein cereblon/Histone-lysine N-methyltransferase EZH2 (Homo sapiens). Description: PROTAC activity at CRBN E3 ligase/EZH2 in PRC2 complex in human WSUDLCL2 cells assessed as downregulation of EED expression at 1 uM pretreated with lenalidomide for 4 hrs followed by compound addition and measured after 48 hrs by Western blot analysis. Type of experiment: cell-based. The method in brief: as §2

Experiment [18] has the same target. Description: PROTAC activity at CRBN E3 ligase/EZH2 in PRC2 complex in human WSUDLCL2 cells assessed as downregulation of EZH2 expression at 1 uM pretreated with EPZ6438 for 4 hrs followed by compound addition and measured after 48 hrs by Western blot analysis. It is filed as cell-based. In outline:
as §2

Experiment [19] shares this target. The experiment in a line: PROTAC activity at CRBN E3 ligase/EZH2 in PRC2 complex in human WSUDLCL2 cells assessed as downregulation of SUZ12 expression at 1 uM pretreated with EPZ6438 for 4 hrs followed by compound addition and measured after 48 hrs by Western blot analysis. It is filed as cell-based. In outline:
as §2

The source made the active and inactive calls. No cut-off for these calls is given here.

T1 sequence (Q15910 whole entry, looked up): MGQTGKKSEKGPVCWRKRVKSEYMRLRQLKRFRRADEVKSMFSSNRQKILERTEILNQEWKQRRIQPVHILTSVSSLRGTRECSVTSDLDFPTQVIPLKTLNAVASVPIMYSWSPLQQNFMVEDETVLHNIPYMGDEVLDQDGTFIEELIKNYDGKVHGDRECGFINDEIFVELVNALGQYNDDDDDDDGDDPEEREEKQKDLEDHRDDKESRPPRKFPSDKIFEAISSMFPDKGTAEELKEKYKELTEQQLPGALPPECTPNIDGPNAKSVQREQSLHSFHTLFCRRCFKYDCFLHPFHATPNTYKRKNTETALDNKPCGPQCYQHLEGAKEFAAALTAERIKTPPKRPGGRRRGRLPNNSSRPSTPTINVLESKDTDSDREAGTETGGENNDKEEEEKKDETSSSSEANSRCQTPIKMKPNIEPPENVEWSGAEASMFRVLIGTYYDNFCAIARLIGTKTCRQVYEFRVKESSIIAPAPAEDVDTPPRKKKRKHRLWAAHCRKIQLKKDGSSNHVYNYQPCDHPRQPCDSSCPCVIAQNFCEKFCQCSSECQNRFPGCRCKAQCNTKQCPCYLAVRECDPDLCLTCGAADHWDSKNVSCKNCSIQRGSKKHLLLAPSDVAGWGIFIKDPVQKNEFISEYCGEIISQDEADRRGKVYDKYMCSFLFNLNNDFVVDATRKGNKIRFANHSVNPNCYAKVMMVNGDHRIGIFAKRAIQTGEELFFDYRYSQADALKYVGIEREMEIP
T1 sequence (Q96SW2 whole entry, looked up): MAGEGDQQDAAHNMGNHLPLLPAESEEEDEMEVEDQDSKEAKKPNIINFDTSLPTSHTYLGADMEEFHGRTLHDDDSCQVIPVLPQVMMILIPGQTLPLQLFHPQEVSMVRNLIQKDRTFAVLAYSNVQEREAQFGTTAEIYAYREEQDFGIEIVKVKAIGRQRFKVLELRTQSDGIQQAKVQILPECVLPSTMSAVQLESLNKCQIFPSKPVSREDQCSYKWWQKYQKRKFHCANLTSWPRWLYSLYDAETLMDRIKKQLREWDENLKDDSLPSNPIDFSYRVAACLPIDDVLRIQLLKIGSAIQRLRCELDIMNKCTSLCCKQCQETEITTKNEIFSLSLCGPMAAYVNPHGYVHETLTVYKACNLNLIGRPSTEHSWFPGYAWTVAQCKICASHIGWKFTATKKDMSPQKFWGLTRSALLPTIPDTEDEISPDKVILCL

For `CCN(c1cc(-c2ccc(CN3CCN(CCCCCCCOc4cccc5c4C(=O)N(C4CCC(=O)NC4=O)C5=O)CC3)cc2)cc(C(=O)NCc2c(C)cc(C)[nH]c2=O)c1C)C1CCOCC1` (centres undefined), the Activity in experiment [1] was 81%; in experiment [2] it was “Dose-Dependent Effect”. Moreover, the result in experiment [3], in experiment [4], in [5], in experiment [11], in [12] and in experiment [13] was inactive. Besides, the outcome in experiment [17], in experiment [18] and in experiment [19] was inactive. Moreover, the outcome in experiment [6], in experiment [8], in experiment [9], in experiment [10], in experiment [14] and in experiment [15] was Active. Besides, the outcome in [16] was Active. Besides, the inhibition result in experiment [7] was “Active”.

For the origin of these results see ChEMBL document CHEMBL5038571, “Design and Synthesis of EZH2-Based PROTACs to Degrade the PRC2 Complex for Targeting the Noncatalytic Activity of EZH2” (J Med Chem, 2021).
